Results as given in ChEMBL document CHEMBL3091355, “Designing and synthesis of novel antimicrobial heterocyclic analogs of fatty acids” (2013).
≈ marks a conversion by molar mass, not a printed value.

Assays:
Assay type in all cases: functional
[1] = system: Klebsiella pneumoniae; test: Antibacterial activity against Klebsiella pneumoniae clinical isolate after 24 hrs by broth micro dilution method
[2] = system: Streptococcus pyogenes; test: Antibacterial activity against Streptococcus pyogenes clinical isolate after 24 hrs by broth micro dilution method
[3] = system: Candida parapsilosis; test: Fungicidal activity against Candida parapsilosis by micro dilution method; settings: Lodderomyces parapsilosis
[4] = system: Candida parapsilosis; test: Fungicidal activity against Candida parapsilosis clinical isolate by micro dilution method; settings: Lodderomyces parapsilosis
[5] = system: Candida albicans; test: Antifungal activity against Candida albicans clinical isolate after 20 hrs by agar dilution method
[6] = system: Pseudomonas aeruginosa; test: Antibacterial activity against Pseudomonas aeruginosa ATCC 27853 after 24 hrs by disc diffusion method
Outline: (§1)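 Disk diffusion on agar; activity measured as the halo zone of inhibition around the disk.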

[7] = system: Klebsiella pneumoniae; test: Bactericidal activity against Klebsiella pneumoniae clinical isolate after 18 to 24 hrs; settings: read-out: MBC99.9
[8] = system: Staphylococcus aureus; test: Antibacterial activity against Staphylococcus aureus after 24 hrs by disc diffusion method; outline: as §1
[9] = system: Escherichia coli; test: Antibacterial activity against Escherichia coli ATCC 25922 after 24 hrs by disc diffusion method; outline: as §1
[10] = system: Candida albicans; test: Fungicidal activity against Candida albicans by micro dilution method
[11] = system: Staphylococcus aureus; test: Antibacterial activity against Staphylococcus aureus after 24 hrs by broth micro dilution method
Outline: (§2)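 MIC by broth microdilution; growth read visually and spectrophotometrically. MIC taken as the lowest concentration giving complete inhibition of bacterial growth.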

[12] = system: Nakaseomyces glabratus; test: Antifungal activity against Candida glabrata after 20 hrs by agar dilution method
[13] = system: Streptococcus pyogenes; test: Bactericidal activity against Streptococcus pyogenes clinical isolate after 18 to 24 hrs; settings: read-out: MBC99.9
[14] = system: Pseudomonas aeruginosa; test: Bactericidal activity against Pseudomonas aeruginosa ATCC 27853 after 18 to 24 hrs; settings: read-out: MBC99.9
Outline: (§3)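 MBC taken as the lowest concentration that killed the bacteria completely.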

[15] = system: Candida parapsilosis; test: Antifungal activity against Candida parapsilosis after 20 hrs by agar dilution method; settings: Lodderomyces parapsilosis
[16] = system: Escherichia coli; test: Antibacterial activity against Escherichia coli ATCC 25922 after 24 hrs by broth micro dilution method; settings: ATCC 25922, 24 h; outline: as §2
[17] = system: Candida dubliniensis; test: Antifungal activity against Candida dubliniensis after 20 hrs by agar dilution method
[18] = system: Candida albicans; test: Antifungal activity against Candida albicans after 20 hrs by agar dilution method
Outline: (§4)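 Clinical Candida isolates purified and subcultured on SC, SCC and PDA media before testing. Compounds were dissolved in DMSO as a stock, then diluted into solid PDA medium to final concentrations of 0.0312 to 256.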

[19] = system: Pseudomonas aeruginosa; test: Antibacterial activity against Pseudomonas aeruginosa ATCC 27853 after 24 hrs by broth micro dilution method; settings: ATCC 27853, 24 h; outline: as §2
[20] = system: Candida dubliniensis; test: Fungicidal activity against Candida dubliniensis by micro dilution method
[21] = system: Candida tropicalis; test: Antifungal activity against Candida tropicalis after 20 hrs by agar dilution method
[22] = system: Candida tropicalis; test: Antifungal activity against Candida tropicalis clinical isolate after 20 hrs by agar dilution method
[23] = system: Candida albicans; test: Antifungal activity against fluconazole, itraconazole-resistant Candida albicans clinical isolate after 20 hrs by agar dilution method; outline: as §4
[24] = system: Candida albicans; test: Fungicidal activity against Candida albicans clinical isolate by micro dilution method
[25] = system: Pichia kudriavzevii; test: Fungicidal activity against Candida krusei by micro dilution method
[26] = system: Streptococcus pyogenes; test: Antibacterial activity against Streptococcus pyogenes clinical isolate after 24 hrs by disc diffusion method
[27] = system: Klebsiella pneumoniae; test: Antibacterial activity against Klebsiella pneumoniae clinical isolate after 24 hrs by disc diffusion method
[28] = system: Candida tropicalis; test: Antifungal activity against fluconazole, itraconazole-resistant Candida tropicalis clinical isolate after 20 hrs by agar dilution method; outline: as §4
[29] = system: Escherichia coli; test: Bactericidal activity against Escherichia coli ATCC 25922 after 18 to 24 hrs; settings: read-out: MBC99.9; outline: as §3
[30] = system: Staphylococcus aureus; test: Bactericidal activity against Staphylococcus aureus after 18 to 24 hrs; settings: read-out: MBC99.9; outline: as §3
[31] = system: Candida parapsilosis; test: Antifungal activity against Candida parapsilosis clinical isolate after 20 hrs by agar dilution method; settings: Lodderomyces parapsilosis
[32] = system: Candida tropicalis; test: Fungicidal activity against Candida tropicalis by micro dilution method
[33] = system: Nakaseomyces glabratus; test: Fungicidal activity against Candida glabrata by micro dilution method
[34] = system: Pichia kudriavzevii; test: Antifungal activity against Candida krusei after 20 hrs by agar dilution method
[35] = system: Candida tropicalis; test: Fungicidal activity against Candida tropicalis clinical isolate by micro dilution method

Row | SMILES | MFC [3] [µg/mL] | MFC [4] [µg/mL] | MIC90 [5] [µg/mL] | diameter of the inhibition zone (DIZ) [6] [mm] | diameter of the inhibition zone (DIZ) [8] [mm] | MFC [10] [µg/mL] | MIC90 [12] [µg/mL] | MIC90 [15] [µg/mL] | MIC90 [17] [µg/mL] | MIC90 [18] [µg/mL] | MFC [20] [µg/mL] | MIC90 [21] [µg/mL] | MIC90 [22] [µg/mL] | MFC [24] [µg/mL] | MFC [25] [µg/mL] | MIC90 [31] [µg/mL] | MFC [32] [µg/mL] | MFC [33] [µg/mL] | MIC90 [34] [µg/mL] | MFC [35] [µg/mL] | other results
1 | CCCCCC1C(CCC)=NOC1CC[C@H](O)CCCCCCCC(=O)OC (stereo partly drawn) | > 256 | > 256 | 64 (≈ 161 µM) | 31.8 | 20.8 | > 256 | 64 (≈ 161 µM) | 32 (≈ 80.5 µM) | 128 (≈ 322 µM) | 128 (≈ 322 µM) | > 256 | 128 (≈ 322 µM) | 64 (≈ 161 µM) | 256 (≈ 644 µM) | > 256 | 128 (≈ 322 µM) | > 256 | 128 (≈ 322 µM) | 128 (≈ 322 µM) | > 128 | MIC [1]: 25 µg/mL (≈ 62.9 µM); MIC [2]: 25 µg/mL (≈ 62.9 µM); MBC [7]: 100 µg/mL (≈ 252 µM); diameter of the inhibition zone (DIZ) [9]: 26.5 mm; MIC [11]: 25 µg/mL (≈ 62.9 µM); MBC [13]: 50 µg/mL (≈ 126 µM); MBC [14]: 100 µg/mL (≈ 252 µM); MIC [16]: 25 µg/mL (≈ 62.9 µM); MIC [19]: 50 µg/mL (≈ 126 µM); MIC90 [23]: > 256 µg/mL; diameter of the inhibition zone (DIZ) [26]: 22.4 mm; diameter of the inhibition zone (DIZ) [27]: 18.9 mm; MIC90 [28]: > 256 µg/mL; MBC [29]: 100 µg/mL (≈ 252 µM); MBC [30]: 100 µg/mL (≈ 252 µM)
2 | O=C(O)c1cn(C2CC2)c2cc(N3CCNCC3)c(F)cc2c1=O [CIPROFLOXACIN] | – | – | – | 32 | 22 | – | – | – | – | – | – | – | – | – | – | – | – | – | – | – | diameter of the inhibition zone (DIZ) [9]: 27 mm
3 | OC(Cn1cncn1)(Cn1cncn1)c1ccc(F)cc1F [FLUCONAZOLE] | 32 (≈ 104 µM) | 1 (≈ 3.27 µM) | 8 (≈ 26.1 µM) | – | – | > 256 | 8 (≈ 26.1 µM) | 4 (≈ 13.1 µM) | 2 (≈ 6.53 µM) | > 256 | > 256 | 32 (≈ 104 µM) | 16 (≈ 52.2 µM) | > 256 | > 256 | 0.5 (≈ 1.63 µM) | 256 (≈ 836 µM) | 128 (≈ 418 µM) | 32 (≈ 104 µM) | 256 (≈ 836 µM) | –
4 | CCC(C)n1ncn(-c2ccc(N3CCN(c4ccc(OCC5COC(Cn6cncn6)(c6ccc(Cl)cc6Cl)O5)cc4)CC3)cc2)c1=O (stereo not drawn) [ITRACONAZOLE] | 0.5 (≈ 0.709 µM) | – | 0.12 (≈ 0.17 µM) | – | – | > 256 | 0.12 (≈ 0.17 µM) | 0.6 (≈ 0.85 µM) | > 256 | > 256 | > 256 | > 256 | 1 (≈ 1.42 µM) | > 256 | 0.12 (≈ 0.17 µM) | 0.25 (≈ 0.354 µM) | > 256 | > 256 | 0.6 (≈ 0.85 µM) | > 256 | –
